From ChEMBL document CHEMBL1649231, “In vitro activities of panduratin A against clinical Staphylococcus strains” (2009)
≈ marks a conversion by molar mass, not a printed value.

Key:
Type in all cases: functional
[1] = system: Staphylococcus aureus; assay: Antimicrobial activity against methicillin-resistant Staphylococcus aureus after 24 hrs by broth microdilution method
Outline: (§1)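 Clinical isolates came from blood, body fluids, genital secretions, pus or sputum, identified conventionally or by Vitek. MICs were run by CLSI M7-A6 broth microdilution in Mueller-Hinton broth with 5 × 10^5 CFU/ml inoculum. Agents were twofold serially diluted, starting from 10% DMSO. Drug-free and uninoculated controls were included. Plates were incubated aerobically at 37°C for 24 h; MIC is the lowest concentration giving no visible growth.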

[2] = system: Staphylococcus aureus; assay: Antimicrobial activity against methicillin-susceptible Staphylococcus aureus after 24 hrs by broth microdilution method; outline: as §1
[3] = system: Staphylococcus simulans; assay: Antimicrobial activity against methicillin-resistant coagulase-negative Staphylococcus simulans after 24 hrs by broth microdilution method; outline: as §1
[4] = system: Staphylococcus haemolyticus; assay: Bactericidal activity against methicillin-resistant coagulase-negative Staphylococcus haemolyticus after 24 hrs by plate counting method; details: Staphylococcus haemolyticus, 24 h
[5] = system: Staphylococcus haemolyticus; assay: Antimicrobial activity against methicillin-resistant coagulase-negative Staphylococcus haemolyticus assessed as susceptible isolates after 24 hrs by broth microdilution method
[6] = system: Staphylococcus haemolyticus; assay: Antimicrobial activity against methicillin-resistant coagulase-negative Staphylococcus haemolyticus after 24 hrs by broth microdilution method; outline: as §1
[7] = system: Staphylococcus epidermidis; assay: Bactericidal activity against methicillin-resistant coagulase-negative Staphylococcus epidermidis after 24 hrs by plate counting method; details: Staphylococcus epidermidis, 24 h
[8] = system: Staphylococcus epidermidis; assay: Antimicrobial activity against methicillin-resistant coagulase-negative Staphylococcus epidermidis assessed as susceptible isolates after 24 hrs by broth microdilution method
[9] = system: Staphylococcus epidermidis; assay: Antimicrobial activity against methicillin-resistant coagulase-negative Staphylococcus epidermidis after 24 hrs by broth microdilution method; outline: as §1
[10] = system: Staphylococcus hominis; assay: Bactericidal activity against methicillin-resistant coagulase-negative Staphylococcus hominis after 24 hrs by plate counting method; details: Staphylococcus hominis, 24 h
[11] = system: Staphylococcus hominis; assay: Antimicrobial activity against methicillin-resistant coagulase-negative Staphylococcus hominis assessed as susceptible isolates after 24 hrs by broth microdilution method
[12] = system: Staphylococcus aureus; assay: Bactericidal activity against methicillin-susceptible Staphylococcus aureus after 24 hrs by plate counting method
Outline: (§2)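 Clinical staphylococcal isolates from patient body fluids, blood, genital secretions, pus or sputum; species by conventional methods or Vitek. Twofold dilutions in Mueller-Hinton broth, inoculum 5 × 10^5 CFU/ml, 37°C aerobic 24 h (CLSI M7-A6 microdilution). About 100 μl from each well without visible growth spread on MHA; 37°C 24 h. MBC = lowest concentration giving no growth on agar.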

[13] = system: Staphylococcus hominis; assay: Antimicrobial activity against methicillin-resistant coagulase-negative Staphylococcus hominis after 24 hrs by broth microdilution method; outline: as §1
[14] = system: Staphylococcus aureus; assay: Bactericidal activity against methicillin-resistant Staphylococcus aureus after 24 hrs by plate counting method
[15] = system: Staphylococcus aureus; assay: Antimicrobial activity against methicillin-susceptible Staphylococcus aureus assessed as susceptible isolates after 24 hrs by broth microdilution method
[16] = system: Staphylococcus aureus; assay: Antimicrobial activity against methicillin-resistant Staphylococcus aureus assessed as susceptible isolates after 24 hrs by broth microdilution method
[17] = system: Staphylococcus simulans; assay: Bactericidal activity against methicillin-resistant coagulase-negative Staphylococcus simulans after 24 hrs by plate counting method; details: Staphylococcus simulans, 24 h; outline: as §2
[18] = system: Mammaliicoccus sciuri; assay: Antimicrobial activity against methicillin-resistant coagulase-negative Staphylococcus sciuri after 24 hrs by broth microdilution method; outline: as §1
[19] = system: Mammaliicoccus sciuri; assay: Bactericidal activity against methicillin-resistant coagulase-negative Staphylococcus sciuri after 24 hrs by plate counting method; details: Mammaliicoccus sciuri, 24 h; outline: as §2
[20] = system: Staphylococcus hominis; assay: Antimicrobial activity against methicillin-susceptible coagulase-negative Staphylococcus hominis after 24 hrs by broth microdilution method; outline: as §1
[21] = system: Staphylococcus hominis; assay: Antimicrobial activity against methicillin-susceptible coagulase-negative Staphylococcus hominis assessed as susceptible isolates after 24 hrs by broth microdilution method
[22] = system: Staphylococcus hominis; assay: Bactericidal activity against methicillin-susceptible coagulase-negative Staphylococcus hominis after 24 hrs by plate counting method; outline: as §2
[23] = system: Staphylococcus epidermidis; assay: Antimicrobial activity against methicillin-susceptible coagulase-negative Staphylococcus epidermidis after 24 hrs by broth microdilution method; outline: as §1
[24] = system: Staphylococcus epidermidis; assay: Antimicrobial activity against methicillin-susceptible coagulase-negative Staphylococcus epidermidis assessed as susceptible isolates after 24 hrs by broth microdilution method
[25] = system: Staphylococcus epidermidis; assay: Bactericidal activity against methicillin-susceptible coagulase-negative Staphylococcus epidermidis after 24 hrs by plate counting method; outline: as §2
[26] = system: Staphylococcus haemolyticus; assay: Antimicrobial activity against methicillin-susceptible coagulase-negative Staphylococcus haemolyticus after 24 hrs by broth microdilution method; outline: as §1
[27] = system: Staphylococcus haemolyticus; assay: Antimicrobial activity against methicillin-susceptible coagulase-negative Staphylococcus haemolyticus assessed as susceptible isolates after 24 hrs by broth microdilution method
[28] = system: Staphylococcus haemolyticus; assay: Bactericidal activity against methicillin-susceptible coagulase-negative Staphylococcus haemolyticus after 24 hrs by plate counting method; outline: as §2
[29] = system: Staphylococcus simulans; assay: Antimicrobial activity against methicillin-susceptible coagulase-negative Staphylococcus simulans after 24 hrs by broth microdilution method; outline: as §1
[30] = system: Staphylococcus simulans; assay: Antimicrobial activity against methicillin-susceptible coagulase-negative Staphylococcus simulans assessed as susceptible isolates after 24 hrs by broth microdilution method
Outline: (§3)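 Clinical isolates from blood, body fluids, pus, sputum or genital secretions, identified conventionally or by Vitek, were tested alongside ATCC 29213 and ATCC 12228 controls. CLSI M7-A6 broth microdilution in Mueller-Hinton broth used twofold dilutions from a 10% DMSO solution and 5 × 10^5 CFU/ml inoculum. Drug-free and uninoculated wells served as controls; incubation was aerobic at 37°C for 24 h. MIC was the lowest concentration with no visible growth.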

[31] = system: Staphylococcus simulans; assay: Bactericidal activity against methicillin-susceptible coagulase-negative Staphylococcus simulans after 24 hrs by plate counting method; outline: as §2
[32] = system: Mammaliicoccus sciuri; assay: Antimicrobial activity against methicillin-susceptible coagulase-negative Staphylococcus sciuri after 24 hrs by broth microdilution method; outline: as §1
[33] = system: Mammaliicoccus sciuri; assay: Antimicrobial activity against methicillin-susceptible coagulase-negative Staphylococcus sciuri assessed as susceptible isolates after 24 hrs by broth microdilution method; outline: as §3
[34] = system: Mammaliicoccus sciuri; assay: Bactericidal activity against methicillin-susceptible coagulase-negative Staphylococcus sciuri after 24 hrs by plate counting method; outline: as §2

`CC(=O)NC[C@H]1CN(c2ccc(N3CCOCC3)c(F)c2)C(=O)O1` [LINEZOLID] gave an MIC50 [1] of 1 µg/mL (≈ 2.96 µM), an MIC90 [1] of 2 µg/mL (≈ 5.93 µM) and an MIC50 [2] of 1 µg/mL (≈ 2.96 µM). The MIC90 [2] was 4 µg/mL (≈ 11.9 µM), the MIC50 [3] was 0.25 µg/mL (≈ 0.741 µM) and the MIC90 [3] was 2 µg/mL (≈ 5.93 µM). It also gave an MBC [4] of 0.5 µg/mL (≈ 1.48 µM), an Activity [5] of 100% and an MIC50 [6] of 0.25 µg/mL (≈ 0.741 µM). For the same compound, the MIC90 [6] was 2 µg/mL (≈ 5.93 µM), the MBC [7] was 0.5 µg/mL (≈ 1.48 µM) and the Activity [8] was 100%. It also gave an MIC50 [9] of 0.25 µg/mL (≈ 0.741 µM), an MIC90 [9] of 2 µg/mL (≈ 5.93 µM) and an MBC [10] of 0.5 µg/mL (≈ 1.48 µM). The Activity [11] was 100%, the MBC50 [12] was 8 µg/mL (≈ 23.7 µM) and the MBC90 [12] was 32 µg/mL (≈ 94.9 µM). The MBC ([12]; Staphylococcus aureus, 24 h) was 2 µg/mL (≈ 5.93 µM), the MIC50 [13] was 0.25 µg/mL (≈ 0.741 µM) and the MIC90 [13] was 2 µg/mL (≈ 5.93 µM). It also gave an MBC90 [14] of 16 µg/mL (≈ 47.4 µM), an MBC ([14]; Staphylococcus aureus, 24 h) of 8 µg/mL (≈ 23.7 µM) and an Activity [15] of 96%. The Activity [16] was 100%, the MBC [17] was 0.5 µg/mL (≈ 1.48 µM) and the MIC50 [18] was 0.25 µg/mL (≈ 0.741 µM). The MIC90 [18] was 2 µg/mL (≈ 5.93 µM), the MBC [19] was 0.5 µg/mL (≈ 1.48 µM) and the MIC50 [20] was 0.25 µg/mL (≈ 0.741 µM). The MIC90 [20] was 4 µg/mL (≈ 11.9 µM), the Activity [21] was 96% and the MBC50 [22] was 2 µg/mL (≈ 5.93 µM). For the same compound, the MBC90 [22] was 4 µg/mL (≈ 11.9 µM), the MBC ([22]; Staphylococcus hominis, 24 h) was 0.25 µg/mL (≈ 0.741 µM) and the MIC50 [23] was 0.25 µg/mL (≈ 0.741 µM). It also gave an MIC90 [23] of 4 µg/mL (≈ 11.9 µM), an Activity [24] of 96% and an MBC50 [25] of 2 µg/mL (≈ 5.93 µM). It also gave an MBC90 [25] of 4 µg/mL (≈ 11.9 µM), an MBC ([25]; Staphylococcus epidermidis, 24 h) of 0.25 µg/mL (≈ 0.741 µM) and an MIC50 [26] of 0.25 µg/mL (≈ 0.741 µM). The MIC90 [26] was 4 µg/mL (≈ 11.9 µM), the Activity [27] was 96% and the MBC50 [28] was 2 µg/mL (≈ 5.93 µM). It also gave an MBC90 [28] of 4 µg/mL (≈ 11.9 µM), an MBC ([28]; Staphylococcus haemolyticus, 24 h) of 0.25 µg/mL (≈ 0.741 µM) and an MIC50 [29] of 0.25 µg/mL (≈ 0.741 µM). For the same compound, the MIC90 [29] was 4 µg/mL (≈ 11.9 µM), the Activity [30] was 96% and the MBC50 [31] was 2 µg/mL (≈ 5.93 µM). The MBC90 [31] was 4 µg/mL (≈ 11.9 µM), the MBC ([31]; Staphylococcus simulans, 24 h) was 0.25 µg/mL (≈ 0.741 µM) and the MIC50 [32] was 0.25 µg/mL (≈ 0.741 µM). The MIC90 [32] was 4 µg/mL (≈ 11.9 µM), the Activity [33] was 96% and the MBC50 [34] was 2 µg/mL (≈ 5.93 µM). For the same compound, the MBC90 [34] was 4 µg/mL (≈ 11.9 µM) and the MBC ([34]; Mammaliicoccus sciuri, 24 h) was 0.25 µg/mL (≈ 0.741 µM).
